Measured values: ChEMBL document CHEMBL3351231, “Structure and antimicrobial activity of phloroglucinol derivatives from Achyrocline satureioides” (2015)
In brackets after ≈: the same amount, converted by molar mass.

Tests used:
Staphylococcus aureus [1] = assay: Antimicrobial activity against methicillin-sensitive Staphylococcus aureus ATCC 25923 after 24 hrs by broth microdilution method; conditions: ATCC 25923, 24 h
Staphylococcus aureus [2] = assay: Antimicrobial activity against methicillin-resistant and vancomycin-intermediate Staphylococcus aureus NRS402 after 24 hrs by broth microdilution method; type: functional; conditions: NRS402, 24 h
Outline: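 Broth microdilution per NCCLS standard; strain stored at -80 °C in BHI broth with 20% glycerol, revived on BHI at 37 °C overnight. […] Ampicillin and kanamycin included as controls.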

Escherichia coli = assay: Antimicrobial activity against Escherichia coli ATCC 35218 after 24 hrs by broth microdilution method; type: functional; conditions: ATCC 35218, 24 h
Outline: (§1)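 Strains kept at −80 °C in BHI broth with 20% glycerol and revived on BHI at 37 °C overnight. NCCLS standard broth microdilution with 1:2 serial dilutions from 1 to 128 μM and an inoculum of 1 × 10⁵ CFU/mL. Ampicillin and kanamycin served as controls.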

Enterococcus faecalis = assay: Antimicrobial activity against Enterococcus faecalis ATCC 29212 after 24 hrs by broth microdilution method; type: functional; conditions: ATCC 29212, 24 h
Outline: as §1

Saccharomyces cerevisiae = assay: Antimicrobial activity against Saccharomyces cerevisiae BY4741 after 24 hrs by broth microdilution method; type: functional; conditions: BY4741, 24 h
Nakaseomyces glabratus = assay: Antimicrobial activity against Candida glabrata ATCC 9984 after 24 hrs by broth microdilution method; type: functional; conditions: ATCC 9984, 24 h
Candida albicans = assay: Antimicrobial activity against Candida albicans […] after 24 hrs by broth microdilution method; type: functional

Row | Compound | MIC (Staphylococcus aureus [1]) [µM] | MIC (Staphylococcus aureus [2]) [µM] | MIC (Escherichia coli) [µM] | MIC (Enterococcus faecalis) [µM] | MIC (Saccharomyces cerevisiae) [µM] | MIC (Nakaseomyces glabratus) [µM] | MIC (Candida albicans) [µM]
1 | CCc1oc(OC)c(Cc2c(O)c3c(c(C(=O)[C@@H](C)CC)c2O)OC(C)(C)C=C3)c(=O)c1C | > 128 | > 128 | > 128 | > 128 |  |  | 
2 | CCc1oc(=O)c(Cc2c(O)c3c(c(C(=O)[C@@H](C)CC)c2O)OC(C)(C)C=C3)c(O)c1C | 64 (≈ 28.3 µg/mL) | 64 (≈ 28.3 µg/mL) | > 128 | > 128 | > 128 | > 128 | > 128
3 | C=C(C)[C@@H]1Cc2c(O)c(Cc3c(O)c(C)c(CC)oc3=O)c(O)c(C(=O)[C@@H](C)CC)c2O1 | 32 (≈ 14.2 µg/mL) | 64 (≈ 28.3 µg/mL) | > 128 | 64 (≈ 28.3 µg/mL) | > 128 | > 128 | > 128
4 | CCc1oc(=O)c(Cc2c(O)c3c(c(C(=O)[C@@H](C)CC)c2O)OC(C)(C)[C@@H](O)C3)c(O)c1C | > 128 | > 128 | > 128 | > 128 | > 128 | > 128 | > 128
5 | C=C(C)C(O)Cc1c(O)c(C(=O)[C@@H](C)CC)c2oc3c4c(c(C(=O)[C@@H](C)CC)c(O)c3c2c1O)OC(C)(C)C=C4 (some centres not stated) | 32 (≈ 17.6 µg/mL) | 32 (≈ 17.6 µg/mL) | > 128 | 64 (≈ 35.2 µg/mL) | > 128 | > 128 | > 128
6 | CCc1oc(=O)c(Cc2c(O)c(CC=C(C)C)c(O)c(C(=O)[C@@H](C)CC)c2O)c(O)c1C | 8 (≈ 3.56 µg/mL) | 8 (≈ 3.56 µg/mL) | > 128 | 64 (≈ 28.4 µg/mL) | > 128 | > 128 | > 128
7 | CCc1oc(OC)c(Cc2c(O)c(C(=O)[C@@H](C)CC)c3c(c2OC)C=CC(C)(C)O3)c(=O)c1C | > 128 | > 128 | > 128 | > 128 |  |  | 
8 | CCc1oc(=O)c(Cc2c(O)c(C(=O)[C@@H](C)CC)c3c(c2OC)C=CC(C)(C)O3)c(OC)c1C | > 128 | > 128 | > 128 | > 128 |  |  | 
9 | CCc1oc(=O)c(Cc2c(OC(C)=O)c3c(c(C(=O)[C@@H](C)CC)c2OC(C)=O)OC(C)(C)C=C3)c(OC(C)=O)c1C | > 128 | > 128 | > 128 | > 128 |  |  | 
10 | CCc1oc(=O)c(Cc2c(O)c3c(c(C(=O)[C@@H](C)CC)c2O)OC(C)(C)CC3)c(O)c1C | > 128 | > 128 | > 128 | > 128 |  |  | 
11 | CCc1oc(=O)c(Cc2c(O)c(C(=O)[C@@H](C)CC)c3c(c2O)C2OC2C(C)(C)O3)c(O)c1C (some centres not stated) | > 128 | > 128 | > 128 | > 128 |  |  | 
12 | CCc1oc(=O)c(Cc2c(O)c3c(c(C(=O)[C@@H](C)CC)c2O)OC(C)(C)C(Br)=C3)c(O)c1C | 16 (≈ 8.34 µg/mL) | 8 (≈ 4.17 µg/mL) | > 128 | > 128 |  |  | 
13 | CCc1[nH]c(=O)c(Cc2c(O)c3c(c(C(=O)[C@@H](C)CC)c2O)OC(C)(C)C=C3)c(O)c1C | 32 (≈ 14.1 µg/mL) | 32 (≈ 14.1 µg/mL) | > 128 | > 128 |  |  | 
14 | CCc1oc(=O)c(Cc2c(O)c3c(c(C(=O)[C@@H](C)CC)c2O)OC(C(C)(C)O)C3)c(O)c1C (some centres not stated) | > 128 | > 128 | > 128 | > 128 |  |  | 
15 | CCc1oc(=O)c(Cc2c(O)c(CCC(C)C)c(O)c(C(=O)[C@@H](C)CC)c2O)c(O)c1C | 4 (≈ 1.79 µg/mL) | 4 (≈ 1.79 µg/mL) | > 128 | 32 (≈ 14.3 µg/mL) |  |  | 
16 | C=C(C)C(O)Cc1c(O)c(C(=O)C(C)CC)c(O)c2c1oc1c(C(=O)C(C)CC)c(O)c(CC=C(C)C)c(O)c12 (configuration not stated) [ACHYROFURAN] | < 1 | < 1 | > 128 | 2 (≈ 1.11 µg/mL) | > 128 | > 128 | > 128
17 | CC1(C)S[C@@H]2[C@H](NC(=O)[C@H](N)c3ccccc3)C(=O)N2[C@H]1C(=O)O [AMPICILLIN] | < 1 | 120 (≈ 41.9 µg/mL) | > 128 | 8.8 (≈ 3.07 µg/mL) |  |  | 
18 | COc1c(-c2ccccc2)oc2c(OC)c(O)cc(O)c2c1=O [GNAPHALIIN] | > 128 | > 128 | > 128 | > 128 | > 128 | > 128 | > 128
19 | NC[C@H]1O[C@H](O[C@H]2[C@H](O)[C@@H](O[C@H]3O[C@H](CO)[C@@H](O)[C@H](N)[C@H]3O)[C@H](N)C[C@@H]2N)[C@H](O)[C@@H](O)[C@@H]1O [KANAMYCIN] | 2.8 (≈ 1.36 µg/mL) | 240 (≈ 116 µg/mL) | > 128 | 360 (≈ 174 µg/mL) |  |  | 
